AHR act = activates the human aryl hydrocarbon receptor | AHR-responsive luciferase reporter cells, luminescence | hit rate 2.5% among 320,000 | AID 2796 | P35869 | activation, % at 5 µM; in the data active = activation above about 47%
ABCB6 inh 2 = human ABCB6 transporter inhibition; hit rate 0.19% among 360,000; Q9NP58; fluorescence ratio to DMSO, % at 10 µM; K562-ABCB6 porphyrin accumulation, flow cytometry, 1 h; hits give low values;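 active = fluorescence ratio to DMSO below 75%, the collection mean minus 3 SD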;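 note: signal is porphyrin accumulated inside mitochondria; lower ratio means ABCB6 inhibition with less porphyrin fluorescence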
Target sequence (Q9NP58 whole entry, looked up): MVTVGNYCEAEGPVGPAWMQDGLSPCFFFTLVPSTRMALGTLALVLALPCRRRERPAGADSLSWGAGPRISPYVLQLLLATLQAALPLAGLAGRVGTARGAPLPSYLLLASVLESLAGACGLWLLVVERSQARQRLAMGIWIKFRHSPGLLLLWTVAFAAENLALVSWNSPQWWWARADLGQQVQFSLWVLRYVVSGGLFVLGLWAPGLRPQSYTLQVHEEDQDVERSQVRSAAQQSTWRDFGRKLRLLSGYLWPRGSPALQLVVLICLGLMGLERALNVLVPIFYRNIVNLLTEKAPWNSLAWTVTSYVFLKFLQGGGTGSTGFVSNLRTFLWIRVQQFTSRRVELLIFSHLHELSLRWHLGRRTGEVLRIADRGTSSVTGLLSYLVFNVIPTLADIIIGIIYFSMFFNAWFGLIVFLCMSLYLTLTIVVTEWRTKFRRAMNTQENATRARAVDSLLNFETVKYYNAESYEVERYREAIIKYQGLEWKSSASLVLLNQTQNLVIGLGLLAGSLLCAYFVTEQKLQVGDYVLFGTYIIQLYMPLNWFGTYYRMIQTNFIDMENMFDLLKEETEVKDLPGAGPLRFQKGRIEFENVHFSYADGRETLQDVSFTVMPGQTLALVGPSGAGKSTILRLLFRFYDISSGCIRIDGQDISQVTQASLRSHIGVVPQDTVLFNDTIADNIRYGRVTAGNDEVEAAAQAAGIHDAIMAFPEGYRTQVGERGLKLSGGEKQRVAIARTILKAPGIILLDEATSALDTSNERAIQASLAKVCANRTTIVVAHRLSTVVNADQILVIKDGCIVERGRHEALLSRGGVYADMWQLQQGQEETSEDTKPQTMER
FXN GAA850 act = activators of GAA850 frataxin (FXN) promoter; HEK293 lucGAA850 FXN promoter luciferase reporter, 24 h; percent of 10 µM SAHA response; activation, % at 6 µM; hit rate 0.56% among 360,000; AID 540364;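 active = activation above the average of all compounds screened plus 3 SD, cutoff fixed separately per campaign, cut at about 7.5% in these data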
STAT3 act = increases IL-6 driven STAT3 reporter signal | U3A cells, IL-6 STAT3-luciferase reporter, luminescence; 100% = signal with IL-6 EC80 alone | hit rate 0.91% among 190,000 | activation (% of control), % at 5.6 µM;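 active = activation above the screen-wide mean of compound activation plus 3 SD, cut at about 130% in these data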
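Material: human STAT1-deficient U3A cells with stable STAT3-luciferase reporter / Probe or stimulus: IL-6 stimulus at 33 ng/mL final / Schedule: 1 h compound pre-exposure, 6 h IL-6 stimulation, 37 °C / Technique: luminescence / Read-out basis: percent of IL-6-only median luminescence / Control set: IL-6-only high control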
AHR act cf = human AHR activation, confirmation | AID 2845 | shares compounds with AHR act | human cells, AHR-responsive luciferase reporter, luminescence | hit rate 87% among 2,300 | activation, % at 9 µM; in the data active = activation above about 49%;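 note: HepG2 hepatoma cells carrying a DRE-driven firefly luciferase reporter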
PXR act counter = activates human PXR in AHR activator counter-screen; shares compounds with AHR act; cell-based PXR reporter, luciferase luminescence; activation, % at 11.6 µM; hit rate 88% among 2,300; AID 434939; in the data active = activation above about 11%;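 note: human hepatoma DPX-2 cells expressing full-length human PXR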
Hits are given with their value; - = inactive; . = no result shown. Shown are actives, neighbours in structure and some others; about 3.3% of the full set was active somewhere.

SMILES	AHR act	ABCB6 inh 2	FXN GAA850 act	STAT3 act	AHR act cf	PXR act counter
Cc1cc2nn(-c3ccc(F)cc3)nc2cc1N	109.5	-	-	.	122.5	25.3
Cc1ccc2c(C(=O)CNc3nncs3)c(C)[nH]c2c1	106.0	-	-	.	-	16.9
Cc1c(C(=O)NCc2ccccc2CN2CCCC2)oc2ccc(F)cc12	123.9	-	-	.	111.9	75.9
Cc1cc(NC(=O)c2ccc(C)c(C)c2)no1	-	-	-	.	.	.
Cc1cnc(NC(=O)CCCc2nc3ccccc3s2)s1	270.7	-	-	-	-	134.3
CCOc1ccc2[nH]c3c(NCCOC)ncnc3c2c1	84.8	-	-	.	116.3	39.1
NC1=NN=C(c2ccc3c(c2)OCCO3)CS1	87	-	-	-	-	-
COc1ccc(NC(=O)COC(=O)c2c(C)noc2C)cc1Cl	.	-	-	.	.	.
O=C(CN1C(=O)/C(=C/c2ccccc2)SC1=S)Nc1cccnc1	-	-	-	-	.	.
O=C(Nc1ccc(-c2ccco2)cc1)C1CCCN(Cc2ccco2)C1 (stereo not drawn)	.	-	-	.	.	.
Brc1cccc(CNCc2ccncc2)c1	-	-	-	.	.	.
COc1cccc(/C=N/NC(=O)c2cc3c(OC)ccc(OC)c3[nH]2)c1O	84.0	-	-	.	-	-
CC(C)C[C@H]1CN([C@@H](Cc2ccccc2)CN2CCC[C@H]2CN2C(=O)C(=O)NC[C@@H]2Cc2ccc(O)cc2)C(=O)C(=O)N1CC1CCCCCC1	.	-	.	.	.	.
Cc1cc(O)c2c(c1)C(=O)[C@@]13Oc4c5c(c(O)c6c(O)cc(C)cc46)C(=O)C[C@H](O)[C@H]5[C@@H]1[C@@H](O)CC(=O)C3=C2O	.	-	-	.	.	.
N#Cc1cccc2c1-c1ccccc1/C2=N/NC(N)=S	139.2	-	-	.	117.0	44.5
Cc1ccc(OCC(=O)N/N=C/c2cccnc2)cc1	-	-	-	.	.	.
CSc1nc(NC(C)=O)nc(C)c1Br	-	-	-	-	.	.
O=C(CCNS(=O)(=O)c1ccc(OC(F)(F)F)cc1)Nc1cccc(S(=O)(=O)N2CCCC2)c1	.	-	-	.	.	.
Cc1cc(C)cc(OCCNC(=O)CCc2ccccc2)c1	-	-	-	.	.	.
Oc1c(C(c2ccccc2)N2CCc3ccccc3C2)sc2ncnn12 (stereo not drawn)	89	-	-	-	86	40
Cc1ccc(N(CC(=O)NC2CCCC2)C(=O)CNC(=O)c2cccs2)cc1C	-	-	-	.	.	.
O=C(Nc1cccc(F)c1)c1c(F)c(F)c(F)c(F)c1F	95.0	-	-	-	71.6	30.5
O=C(Nc1ccc(Cl)c(Cl)c1)c1ccccc1	102.1	-	-	.	121.5	11.9
O=C(Nc1ccc(Br)cc1)c1cccc(S(=O)(=O)Nc2cnc3ccccc3c2)c1	82.5	-	-	-	74.5	12.4
COc1ccccc1C(=O)Nc1ccc2c3c(cccc13)CC2	83.0	-	-	-	-	84.8
SMILES	AHR act	ABCB6 inh 2	FXN GAA850 act	STAT3 act	AHR act cf	PXR act counter
Cc1c(/C=N/NC(=O)COc2ccccc2[N+](=O)[O-])c2ccccc2n1C	81	-	-	-	95	101
Cc1cc(C)n(-c2ccc(C(=O)OC(C)C(=O)Nc3ccc(C(N)=O)cc3)cc2)n1 (stereo not drawn)	.	-	-	.	.	.
C=CCNC(=S)NNC(=O)c1ccncc1	-	-	-	-	.	.
CC(=O)n1cc(/C=N/NC(=O)c2sc(C)nc2C)c2ccccc21	94	-	-	-	64	.
Cc1ccc(-n2nc3c(=O)n(CC(=O)NCc4ccc(C)o4)nc(C)c3c2C)cc1	-	-	-	.	.	.
COC(=O)c1ccc(-n2nnnc2SCc2nn[nH]n2)cc1	-	-	-	-	.	.
O=C(c1ccc(Cn2cc(Br)cn2)o1)N1N=C(C(F)F)CC1(O)C(F)F (stereo not drawn)	-	-	-	-	.	.
COc1ccc(/C=C/C(=O)NC(=S)NNC(=O)c2cccs2)cc1	93.8	-	-	-	-	-
CC(=O)N/N=C/c1cc(C(C)(C)C)cc(/C=N/NC(C)=O)c1O	82	-	-	-	83	22
CN=c1scc(C)n1/N=C/c1ccc(O)cc1O	-	-	-	-	.	.
OCCCNc1nc(-c2ccc(Cl)cc2)nc2ccccc12	88.4	-	-	.	103.6	62.1
CC(=O)c1c(C)nc(-c2ccc(Cl)cc2)nc1N=CN(C)C	89.7	-	-	-	97.9	34.6
CCCC(=O)Nc1ccc2c(c1)nc(CN1CCCCC1)n2C	-	-	-	-	.	.
Cc1nc(SCC(=O)N(C)Cc2ccco2)c2c(C)c(C)sc2n1	92	-	-	-	55	182
CCCCNC(=O)C1(C)CCN1C(=O)c1cc2ccccc2s1 (stereo not drawn)	.	-	-	.	.	.
COc1cccc(-c2c(NC(=O)c3ccco3)oc3ccc(Cl)cc3c2=O)c1	103.6	-	-	.	84.4	56.7
Cc1ccc(Cn2c(Sc3ncccn3)nc3c2c(=O)[nH]c(=O)n3C)cc1	-	-	-	-	.	.
COc1ccccc1C(=O)NCCC(=O)Nc1ncccc1O	-	-	-	.	.	.
Cc1ccc(OC(C)C(=O)N/N=C/c2ccccn2)cc1 (stereo not drawn)	-	-	-	-	.	.
Cc1ccc2nc(-c3cccnc3)oc2c1	88.6	-	-	-	105.9	30.7
COc1cccc(-c2nn(C)c3sc(C(=O)NCc4ccco4)cc23)c1	94.8	-	-	-	130.0	44.0
CCOc1ccc(NC(=S)N(CCc2c(C)[nH]c3ccc(C)cc23)Cc2ccco2)cc1	86.1	-	-	-	66.6	90.8
Cc1ccc(NC(=O)c2ccc3ccccc3n2)nc1	85.5	-	-	153.0	105.8	18.0
Cc1ccc(-n2nc3ccc(N)cc3n2)cc1	88	-	-	-	76	-
CCOc1ccc2[nH]c3c(NCC(C)C)ncnc3c2c1	100.2	-	-	.	100.9	49.3
SMILES	AHR act	ABCB6 inh 2	FXN GAA850 act	STAT3 act	AHR act cf	PXR act counter
COCCOCCn1c(/C=C/c2ccccc2)nc2ccccc21	-	-	-	-	.	.
O=C(NC(=S)Nc1ccc(N2CCCCC2)cc1)c1ccco1	-	-	-	-	.	.
COc1ccc2nc(NNC(=O)C3COc4ccccc4O3)sc2c1 (stereo not drawn)	117.5	-	-	-	75.8	29.6
Cc1cccc(NC(=S)N/N=C/c2c[nH]c3ccccc23)c1	134.9	-	-	-	87.4	19.3
C#CCOCCOCCOCCNc1nc(N2CCN(C(=O)[C@H](CC(N)=O)n3cc([C@@H](N)C(C)C)nn3)CC2)nc(N2CCN(C(=O)[C@H](CC(N)=O)n3cc([C@@H](N)C(C)C)nn3)CC2)n1	-	-	-	.	.	.
COc1ccc(-c2ccc3oc(-c4ccsc4)c(-c4ccc(Br)nc4)c3c2)cc1	101.9	.	.	.	97.3	26.3
CCc1nn(C(CC)C(=O)NCc2cccs2)c(=O)c2cc3occc3n12 (stereo not drawn)	-	-	-	.	.	.
